Data: ChEMBL document CHEMBL3593206, “SAR Studies of Exosite-Binding Substrate-Selective Inhibitors of A Disintegrin And Metalloprotease 17 (ADAM17) and Application as Selective in Vitro Probes” (J Med Chem, 2015)

Key:
[1] = target: T1, Disintegrin and metalloproteinase domain-containing protein 10 (Homo sapiens, UniProt O14672); assay: Inhibition of ADAM10 (unknown origin) preincubated for 30 mins followed by substrate addition measured every 30 mins for 2 hrs by fluorescence assay
T1 sequence (O14672 whole entry): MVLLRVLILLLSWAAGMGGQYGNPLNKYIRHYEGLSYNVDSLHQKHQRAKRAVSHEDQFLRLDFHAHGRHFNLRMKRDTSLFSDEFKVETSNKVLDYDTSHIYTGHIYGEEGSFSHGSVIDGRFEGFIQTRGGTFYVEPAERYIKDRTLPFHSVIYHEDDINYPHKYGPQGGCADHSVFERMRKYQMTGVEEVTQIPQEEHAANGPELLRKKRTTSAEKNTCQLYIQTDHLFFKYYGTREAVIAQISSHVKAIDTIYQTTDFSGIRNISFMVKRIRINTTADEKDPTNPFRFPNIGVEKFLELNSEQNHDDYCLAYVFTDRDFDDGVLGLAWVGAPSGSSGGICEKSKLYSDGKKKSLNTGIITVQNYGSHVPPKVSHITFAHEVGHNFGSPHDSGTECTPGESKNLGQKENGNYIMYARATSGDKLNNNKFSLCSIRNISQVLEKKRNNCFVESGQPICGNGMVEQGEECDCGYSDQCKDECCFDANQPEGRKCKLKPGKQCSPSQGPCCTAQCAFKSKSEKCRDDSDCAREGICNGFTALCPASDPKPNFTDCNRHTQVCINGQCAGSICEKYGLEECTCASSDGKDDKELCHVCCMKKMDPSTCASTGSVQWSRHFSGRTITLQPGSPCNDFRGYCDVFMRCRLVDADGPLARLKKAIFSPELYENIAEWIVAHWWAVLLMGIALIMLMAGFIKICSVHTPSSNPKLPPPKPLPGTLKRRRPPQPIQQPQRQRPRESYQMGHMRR
Method in brief: (§1)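 Enzyme at 30 nM (3× solution) in 10 mM Hepes, 0.001% Brij-35, pH 7.5. Inhibitor series of 10 points, 1:3, from 300 μM, preincubated 30 min at RT. Glycosylated substrate added from a 30 μM 3× solution. Fluorescence (ex 360/em 460 nm) read every 30 min for 2 h. Inhibition taken from hydrolysis rates against substrate-only and substrate-plus-enzyme wells.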

[2] = target: Disintegrin and metalloproteinase domain-containing protein 17 (Homo sapiens, UniProt P78536); assay: Inhibition of ADAM17 (unknown origin) preincubated for 30 mins followed by substrate addition measured every 30 mins for 2 hrs by fluorescence assay; method in brief: as §1
Chain of Disintegrin and metalloproteinase domain-containing protein 17 (P78536 whole entry, the tested form may be a part): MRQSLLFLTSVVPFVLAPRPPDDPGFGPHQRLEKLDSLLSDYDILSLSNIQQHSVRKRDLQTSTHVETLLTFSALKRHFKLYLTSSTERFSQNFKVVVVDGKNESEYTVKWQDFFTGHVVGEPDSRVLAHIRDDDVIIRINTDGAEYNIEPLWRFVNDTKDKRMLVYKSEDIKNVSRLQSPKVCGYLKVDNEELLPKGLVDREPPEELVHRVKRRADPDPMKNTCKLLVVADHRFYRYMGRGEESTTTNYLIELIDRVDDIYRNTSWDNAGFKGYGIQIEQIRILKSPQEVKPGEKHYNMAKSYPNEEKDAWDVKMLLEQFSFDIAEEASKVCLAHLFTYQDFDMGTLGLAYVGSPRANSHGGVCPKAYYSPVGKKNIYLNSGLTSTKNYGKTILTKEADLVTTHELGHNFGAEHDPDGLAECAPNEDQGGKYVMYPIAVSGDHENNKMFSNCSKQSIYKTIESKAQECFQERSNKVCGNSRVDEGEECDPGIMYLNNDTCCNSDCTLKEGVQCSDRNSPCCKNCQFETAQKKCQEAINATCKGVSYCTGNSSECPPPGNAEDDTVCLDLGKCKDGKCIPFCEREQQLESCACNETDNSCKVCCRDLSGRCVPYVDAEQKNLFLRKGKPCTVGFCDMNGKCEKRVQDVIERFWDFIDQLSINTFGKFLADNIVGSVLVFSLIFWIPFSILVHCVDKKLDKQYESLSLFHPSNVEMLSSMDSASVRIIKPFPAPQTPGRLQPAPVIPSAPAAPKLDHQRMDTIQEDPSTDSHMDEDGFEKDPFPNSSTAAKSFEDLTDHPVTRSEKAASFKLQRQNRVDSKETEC

Compound | IC50 [1] [µM] | IC50 [2] [µM]
CCCC[C@H]1CN([C@@H](Cc2ccc(O)cc2)CN2CCC[C@H]2CN2C(=O)C(=O)NC[C@@H]2CCC)C(=O)C(=O)N1CCC12CC3CC(CC(C3)C1)C2 | > 100 | 6.5
CCC[C@H]1CNC(=O)C(=O)N1C[C@@H]1CCCN1C[C@H](Cc1ccc(O)cc1)N1C[C@H](Cc2ccc3ccccc3c2)N(CCC23CC4CC(CC(C4)C2)C3)C(=O)C1=O | > 100 | 10
CCC[C@H]1CNC(=O)C(=O)N1C[C@@H]1CCCN1C[C@H](Cc1ccc(O)cc1)N1C[C@H](Cc2ccc(O)cc2)N(CC23CC4CC(CC(C4)C2)C3)C(=O)C1=O | > 100 | 10
O=C1NC[C@@H](Cc2ccc3ccccc3c2)N(C[C@@H]2CCCN2C[C@H](Cc2ccc(O)cc2)N2C[C@@H](Cc3ccc4ccccc4c3)N(CCC34CC5CC(CC(C5)C3)C4)C(=O)C2=O)C1=O | > 100 | 5.7
CCC[C@H]1CNC(=O)C(=O)N1C[C@@H]1CCCN1C[C@H](Cc1ccc(O)cc1)N1C[C@@H](Cc2ccc(O)cc2)N(CCC23CC4CC(CC(C4)C2)C3)C(=O)C1=O | > 100 | 5.4
CCC[C@H]1CNC(=O)C(=O)N1C[C@@H]1CCCN1C[C@H](Cc1ccc(O)cc1)N1C[C@H](Cc2ccc(O)cc2)N(CCC23CC4CC(CC(C4)C2)C3)C(=O)C1=O | > 100 | 5.9
CCC[C@H]1CNC(=O)C(=O)N1C[C@@H]1CCCN1C[C@H](Cc1ccc(O)cc1)N1C[C@H](Cc2ccc(O)cc2)N(CC(CC)c2ccccc2)C(=O)C1=O (stereo partly specified) | > 100 | 15
O=C1NC[C@@H](Cc2ccc3ccccc3c2)N(C[C@@H]2CCCN2C[C@H](Cc2ccc(O)cc2)N2C[C@H](Cc3ccc4ccccc4c3)N(CCC34CC5CC(CC(C5)C3)C4)C(=O)C2=O)C1=O | > 100 | 8.4
